Experimental data pooled from the literature.
Compare with care: the assays were run in different laboratories.
Target: Serine/threonine-protein kinase SIK3 (SIK3, Homo sapiens, UniProt Q9Y2K2)

For `O=C(NCCCC1CCCCC1)c1ccc(CNC(=O)c2cnn(-c3ccccc3)c2C(F)(F)F)cc1`, the remaining binding was 76% (cell-free assay, competition with immobilised ligand; 0.1 µM).
`CN(CCCC(F)(F)F)c1nccc(-c2cnn3ncccc23)n1` has a remaining binding of 100% (binding; 1 µM).
`Cc1cnc(Nc2ccc(C(=O)N3CCC(N4CCCC4)CC3)cc2)nc1-c1cc2ccccc2s1` gave a remaining binding of 61% (binding, competition with immobilised ligand; 1 µM).
With `NS(=O)(=O)c1cc(NC(=O)Cc2ccccc2)ccc1Oc1cccc(Cl)c1` the remaining binding was 87% (cell-free assay, competition with immobilised ligand; 1 µM).
For `O=C(c1ccc(Nc2nccc(-c3cc4ccccc4s3)n2)cc1)N1CCC(N2CCCC2)CC1`, the remaining binding was 65% (binding, competition with immobilised ligand; 1 µM).
For `COc1cnc(Nc2cccc(S(N)(=O)=O)c2)nc1N1CCN(c2ccccc2)CC1`, the remaining binding was 84% (binding, competition with immobilised ligand; 1 µM).
For `C[C@@H]1CCN(c2nccc(-c3cnn4ncccc34)n2)C1`, the remaining binding was 31% (binding; 1 µM).
`O=C(O)[C@H]1[C@H](Cn2nnc3ccccc3c2=O)CC[C@@H]1C(=O)c1ccc(OCCC2CCOCC2)cc1` has a remaining binding of 61% (cell-free assay, competition with immobilised ligand; 1 µM).
For `CN(C)c1nccc(-c2cnn3ncccc23)n1`, the remaining binding was 99% (binding; 1 µM).
With `O=C(NCCCN1CCOCC1)c1ccc(Nc2ncc(Cl)c(-c3ccc(Cl)s3)n2)cc1` the remaining binding was 97% (binding, competition with immobilised ligand; 1 µM).
`COc1cnc(Nc2cccc(S(N)(=O)=O)c2)nc1N1CCN(c2ccccc2)C(=O)C1` has a remaining binding of 90% (binding, competition with immobilised ligand; 1 µM).
With `O=C(Nc1ccc(Oc2ccc(F)cc2)cc1)N1CCc2ncccc2[C@H]1c1ccc(F)cc1` the remaining binding was 100% (cell-free assay, competition with immobilised ligand; 1 µM).
For `CN(C)c1ncc(F)c(-c2cnn3ncccc23)n1`, the remaining binding was 87% (binding; 1 µM).
`COc1ncc2cc3ccccc3nc2c1C#N` has a remaining binding of 88% (cell-free assay, competition with immobilised ligand; 5 µM).
For `c1cnn2ncc(-c3ccnc(N4CCC45COC5)n3)c2c1`, the remaining binding was 70% (binding; 1 µM).
`c1cncc(-c2cccc(Nc3nccc(NC4CCCCC4)n3)c2)c1` gave a remaining binding of 83% (binding, competition with immobilised ligand; 10 µM).
`Cc1cc(C)c(-n2ccn3nc(-c4cccnc4)cc23)cc1NC(=O)c1cc(C#N)cc(S(F)(F)(F)(F)F)c1` has a remaining binding of 75.3% (cell-free assay, competition with immobilised ligand; 0.1 µM).
The remaining binding of `O=C(Nc1c[nH]nc1C(=O)NC1CCNCC1)c1cc(F)cc(F)c1` is reported as 66% (binding, competition with immobilised ligand; 1 µM).
With `N[C@H]1CCN(c2nccc(-c3cnn4ncccc34)n2)C1` the remaining binding was 100% (binding; 1 µM).
With `CCS(=O)(=O)c1cc2cc(C[C@](O)(CC(C)(C)c3ccc(F)cc3C(N)=O)C(F)(F)F)[nH]c2cn1` the remaining binding was 85% (cell-free assay, competition with immobilised ligand; 1 µM).
